According to ChEMBL document CHEMBL4680175, “Sulfonamide-based ring-fused analogues for CAN508 as novel carbonic anhydrase inhibitors endowed with antitumor activity: Design, synthesis, and in vitro biological evaluation” (Eur J Med Chem, 2020):
Activity calls are given as the source filed them. The rule behind the calls is not given here.

Key:
[1] = tested on: U-251; test: Antitumor activity against human U251 cells assessed as cell growth inhibition at 10 uM incubated for 48 hrs by sulforhodamine B assay; format: functional; conditions: read-out: GI
In short: (§1)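 NCI one-dose screen: 57-cell-line panel exposed at 10 μM for 48 h, Drug Evaluation Branch protocol. Growth and viability read by sulforhodamine B; data given as percent growth inhibition from the mean-graph of percent growth of treated cells.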

[2] = target: Carbonic anhydrase 12 (Homo sapiens, UniProt O43570); test: Inhibition of recombinant human carbonic anhydrase 12 preincubated with enzyme for 15 mins by phenol red dye based stopped flow CO2 hydrase assay
Carbonic anhydrase 12, sequence (O43570 whole entry): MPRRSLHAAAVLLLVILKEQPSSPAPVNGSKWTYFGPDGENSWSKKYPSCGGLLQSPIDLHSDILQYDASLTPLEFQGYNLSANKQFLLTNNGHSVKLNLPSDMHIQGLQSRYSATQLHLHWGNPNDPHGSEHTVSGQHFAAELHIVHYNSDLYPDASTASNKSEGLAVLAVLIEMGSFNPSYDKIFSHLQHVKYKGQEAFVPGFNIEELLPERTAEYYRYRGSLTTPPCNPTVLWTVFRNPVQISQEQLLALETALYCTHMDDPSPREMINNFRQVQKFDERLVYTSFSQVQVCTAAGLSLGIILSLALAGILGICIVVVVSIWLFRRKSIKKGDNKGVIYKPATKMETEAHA

[3] = tested on: CAKI-1; test: Antitumor activity against human CAKI-1 cells assessed as cell growth inhibition at 10 uM incubated for 48 hrs by sulforhodamine B assay; format: functional; conditions: read-out: GI
In short: (§2)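 NCI Drug Evaluation Branch protocol: primary single-dose screen at 10 μM across a 57-line human cancer panel. Drug exposure is 48 h. Cell growth and viability are read by sulforhodamine B assay. Data are given as a mean graph of percent growth of treated cells and reported as percentage growth inhibition (GI%).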

[4] = tested on: MOLT-4; test: Antitumor activity against human MOLT4 cells assessed as cell growth inhibition at 10 uM incubated for 48 hrs by sulforhodamine B assay; format: functional; conditions: read-out: GI; in short: as §2
[5] = tested on: NCI/ADR-RES; test: Antitumor activity against human NCI/ADR-RES cells assessed as cell growth inhibition at 10 uM incubated for 48 hrs by sulforhodamine B assay; format: functional, cell-based; in short: as §2
[6] = tested on: HCT-116; test: Antitumor activity against human HCT116 cells assessed as cell growth inhibition at 10 uM incubated for 48 hrs by sulforhodamine B assay; format: functional; conditions: read-out: GI; in short: as §2
[7] = tested on: T47D; test: Antitumor activity against human T-47D cells assessed as cell growth inhibition at 10 uM incubated for 48 hrs by sulforhodamine B assay; format: functional; conditions: read-out: GI; in short: as §1
[8] = tested on: Hs-578T; test: Antitumor activity against human HS 578T cells assessed as cell growth inhibition at 10 uM incubated for 48 hrs by sulforhodamine B assay; format: functional; conditions: read-out: GI; in short: as §2
[9] = tested on: RXF 393; test: Antitumor activity against human RXF 393 cells assessed as cell growth inhibition at 10 uM incubated for 48 hrs by sulforhodamine B assay; format: functional; conditions: read-out: GI; in short: as §2
[10] = target: Carbonic anhydrase 2 (Homo sapiens, UniProt P00918); test: Inhibition of recombinant human carbonic anhydrase 2 preincubated with enzyme for 15 mins by phenol red dye based stopped flow CO2 hydrase assay
[11] = tested on: IGROV-1; test: Antitumor activity against human IGROV1 cells assessed as cell growth inhibition at 10 uM incubated for 48 hrs by sulforhodamine B assay; format: functional; conditions: read-out: GI; in short: as §2
[12] = tested on: PC-3; test: Antitumor activity against human PC-3 cells assessed as cell growth inhibition at 10 uM incubated for 48 hrs by sulforhodamine B assay; format: functional; conditions: read-out: GI; in short: as §2
[13] = target: Cyclin-dependent kinase 2/cyclin E1 (Homo sapiens, UniProt P24941); test: Inhibition of CDK2/cyclin E (unknown origin) expressed in baculovirus infected Sf21 insect cells using histone H1 as substrate in presence of [gamma33P]ATP
[14] = tested on: OVCAR-3; test: Antitumor activity against human OVCAR-3 cells assessed as cell growth inhibition at 10 uM incubated for 48 hrs by sulforhodamine B assay; format: functional; conditions: read-out: GI; in short: as §2
[15] = tested on: HOP-92; test: Antitumor activity against human HOP92 cells assessed as cell growth inhibition at 10 uM incubated for 48 hrs by sulforhodamine B assay; format: functional; conditions: read-out: GI; in short: as §2
[16] = tested on: SF-268; test: Antitumor activity against human SF268 cells assessed as cell growth inhibition at 10 uM incubated for 48 hrs by sulforhodamine B assay; format: functional; conditions: read-out: GI; in short: as §2
[17] = tested on: NCI-H460; test: Antitumor activity against human NCI-H460 cells assessed as cell growth inhibition at 10 uM incubated for 48 hrs by sulforhodamine B assay; format: functional; conditions: read-out: GI; in short: as §2
[18] = tested on: Malme-3M; test: Antitumor activity against human MALME-3M cells assessed as cell growth inhibition at 10 uM incubated for 48 hrs by sulforhodamine B assay; format: functional; conditions: read-out: GI; in short: as §2
[19] = tested on: K562; test: Antitumor activity against human K562 cells assessed as cell growth inhibition at 10 uM incubated for 48 hrs by sulforhodamine B assay; format: functional; conditions: read-out: GI; in short: as §2
[20] = tested on: OVCAR-8; test: Antitumor activity against human OVCAR-8 cells assessed as cell growth inhibition at 10 uM incubated for 48 hrs by sulforhodamine B assay; format: functional; conditions: read-out: GI; in short: as §2
[21] = target: Carbonic anhydrase 1 (Homo sapiens, UniProt P00915); test: Inhibition of recombinant human carbonic anhydrase 1 preincubated with enzyme for 15 mins by phenol red dye based stopped flow CO2 hydrase assay
Carbonic anhydrase 1, sequence (P00915 whole entry): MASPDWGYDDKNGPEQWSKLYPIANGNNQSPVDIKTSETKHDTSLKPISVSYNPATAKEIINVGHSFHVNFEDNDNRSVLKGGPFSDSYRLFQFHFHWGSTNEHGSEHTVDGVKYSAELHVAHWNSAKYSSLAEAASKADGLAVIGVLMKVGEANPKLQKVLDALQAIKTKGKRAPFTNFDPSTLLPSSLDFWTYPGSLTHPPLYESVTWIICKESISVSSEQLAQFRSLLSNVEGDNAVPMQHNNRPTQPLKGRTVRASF

[22] = tested on: NCI-H226; test: Antitumor activity against human NCI-H226 assessed as cell growth inhibition at 10 uM incubated for 48 hrs by sulforhodamine B assay; format: functional; conditions: read-out: GI; in short: as §2
[23] = tested on: UO-31; test: Antitumor activity against human UO-31 cells assessed as cell growth inhibition at 10 uM incubated for 48 hrs by sulforhodamine B assay; format: functional; conditions: read-out: GI; in short: as §1
[24] = tested on: SN12C; test: Antitumor activity against human SN12C cells assessed as cell growth inhibition at 10 uM incubated for 48 hrs by sulforhodamine B assay; format: functional; conditions: read-out: GI; in short: as §2
[25] = tested on: MDA-MB-468; test: Antitumor activity against human MDA-MB-468 cells assessed as cell growth inhibition at 10 uM incubated for 48 hrs by sulforhodamine B assay; format: functional; conditions: read-out: GI; in short: as §2
[26] = tested on: LOX IMVI; test: Antitumor activity against human LOX IMVI cells assessed as cell growth inhibition at 10 uM incubated for 48 hrs by sulforhodamine B assay; format: functional; conditions: read-out: GI; in short: as §2
[27] = tested on: MDA-MB-231; test: Antitumor activity against human MDA-MB-231/ATCC cells assessed as cell growth inhibition at 10 uM incubated for 48 hrs by sulforhodamine B assay; format: functional; conditions: read-out: GI; in short: as §2
[28] = tested on: NCI-H322M; test: Antitumor activity against human NCI-H322M cells assessed as cell growth inhibition at 10 uM incubated for 48 hrs by sulforhodamine B assay; format: functional; conditions: read-out: GI; in short: as §2
[29] = tested on: SF-539; test: Antitumor activity against human SF539 cells assessed as cell growth inhibition at 10 uM incubated for 48 hrs by sulforhodamine B assay; format: functional; conditions: read-out: GI; in short: as §2
[30] = tested on: KM12; test: Antitumor activity against human KM12 cells assessed as cell growth inhibition at 10 uM incubated for 48 hrs by sulforhodamine B assay; format: functional; conditions: read-out: GI; in short: as §2
[31] = tested on: SK-MEL-5; test: Antitumor activity against human SK-MEL-5 cells assessed as cell growth inhibition at 10 uM incubated for 48 hrs by sulforhodamine B assay; format: functional; conditions: read-out: GI; in short: as §2
[32] = target: Carbonic anhydrase 9 (Homo sapiens, UniProt Q16790); test: Inhibition of recombinant human carbonic anhydrase 9 preincubated with enzyme for 15 mins by phenol red dye based stopped flow CO2 hydrase assay
[33] = tested on: BT-549; test: Antitumor activity against human BT-549 cells assessed as cell growth inhibition at 10 uM incubated for 48 hrs by sulforhodamine B assay; format: functional; conditions: read-out: GI; in short: as §2
[34] = target: CDK9/cyclin T1 (Homo sapiens, UniProt P50750); test: Inhibition of human full-length N-terminal GST/His6-tagged CDK9 (1 to 372 residues)/His6-tagged Cyclin-T1 (1 to 726 residues) expressed in sf9 cells using (YSPTSPS)2KK peptide as substrate in presence of [gamma33P]ATP
CDK9/cyclin T1, sequence (O60563 whole entry, the tested form may be a part): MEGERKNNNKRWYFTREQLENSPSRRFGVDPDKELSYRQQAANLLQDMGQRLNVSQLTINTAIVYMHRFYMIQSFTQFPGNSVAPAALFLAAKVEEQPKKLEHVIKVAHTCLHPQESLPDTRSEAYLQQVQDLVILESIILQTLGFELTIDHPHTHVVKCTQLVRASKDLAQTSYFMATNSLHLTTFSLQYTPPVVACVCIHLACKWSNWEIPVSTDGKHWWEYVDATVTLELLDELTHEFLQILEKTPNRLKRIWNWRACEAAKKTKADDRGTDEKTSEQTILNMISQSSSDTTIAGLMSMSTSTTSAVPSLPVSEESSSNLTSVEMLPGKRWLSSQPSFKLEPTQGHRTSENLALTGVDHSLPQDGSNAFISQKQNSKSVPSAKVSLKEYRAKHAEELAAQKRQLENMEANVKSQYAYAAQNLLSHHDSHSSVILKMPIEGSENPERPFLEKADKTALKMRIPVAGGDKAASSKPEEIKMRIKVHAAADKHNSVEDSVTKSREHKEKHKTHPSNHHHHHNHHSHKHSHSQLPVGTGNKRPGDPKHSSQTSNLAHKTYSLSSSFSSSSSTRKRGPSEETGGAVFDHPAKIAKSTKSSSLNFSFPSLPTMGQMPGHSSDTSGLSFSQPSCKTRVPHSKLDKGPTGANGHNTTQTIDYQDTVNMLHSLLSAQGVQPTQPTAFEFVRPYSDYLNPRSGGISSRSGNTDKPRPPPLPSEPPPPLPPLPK
CDK9/cyclin T1, sequence (P50750 whole entry, the tested form may be a part): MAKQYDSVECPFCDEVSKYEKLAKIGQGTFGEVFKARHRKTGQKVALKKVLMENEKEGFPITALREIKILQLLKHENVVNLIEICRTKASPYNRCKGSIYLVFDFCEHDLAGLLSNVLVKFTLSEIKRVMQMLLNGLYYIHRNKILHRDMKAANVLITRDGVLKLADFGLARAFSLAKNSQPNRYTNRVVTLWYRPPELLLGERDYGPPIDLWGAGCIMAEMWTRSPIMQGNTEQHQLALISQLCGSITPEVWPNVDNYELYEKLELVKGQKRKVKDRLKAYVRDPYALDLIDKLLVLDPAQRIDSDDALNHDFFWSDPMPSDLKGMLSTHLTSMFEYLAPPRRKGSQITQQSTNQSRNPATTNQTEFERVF

[35] = tested on: SNB-75; test: Antitumor activity against human SNB-75 cells assessed as cell growth inhibition at 10 uM incubated for 48 hrs by sulforhodamine B assay; format: functional; conditions: read-out: GI; in short: as §1
[36] = tested on: SK-MEL-2; test: Antitumor activity against human SK-MEL-2 cells assessed as cell growth inhibition at 10 uM incubated for 48 hrs by sulforhodamine B assay; format: functional; conditions: read-out: GI; in short: as §2
[37] = tested on: MCF7; test: Antitumor activity against human MCF7 cells assessed as cell growth inhibition at 10 uM incubated for 48 hrs by sulforhodamine B assay; format: functional; conditions: read-out: GI; in short: as §2

Compound	inhibition of growth at 10 µM [1]	Ki [2]	inhibition of growth at 10 µM [4]	Activity [5]	inhibition of growth at 10 µM [6]	inhibition of growth at 10 µM [7]	inhibition of growth at 10 µM [8]	inhibition of growth at 10 µM [9]	Ki [10]	inhibition of growth at 10 µM [12]	IC50 [13]	inhibition of growth at 10 µM [14]	inhibition of growth at 10 µM [15]	inhibition of growth at 10 µM [19]	inhibition of growth at 10 µM [20]	Ki [21]	inhibition of growth at 10 µM [22]	inhibition of growth at 10 µM [23]	inhibition of growth at 10 µM [24]	inhibition of growth at 10 µM [25]	other results
Cc1ccc(-c2cn3nc(N)c(/N=N/c4ccc(S(N)(=O)=O)cc4)c3[nH]2)cc1	44%	27.7 nM	55%	inactive	62%	39%	64%	56%	99.7 nM	43%	20300 nM	36%	35%	48%	47%	1200 nM	27%	77%	63%	48%	inhibition of growth at 10 µM [3]: 86%; inhibition of growth at 10 µM [11]: 80%; inhibition of growth at 10 µM [16]: 49%; inhibition of growth at 10 µM [17]: 67%; inhibition of growth at 10 µM [18]: 63%; inhibition of growth at 10 µM [26]: 70%; inhibition of growth at 10 µM [27]: 42%; inhibition of growth at 10 µM [28]: 69%; inhibition of growth at 10 µM [29]: 56%; inhibition of growth at 10 µM [30]: 46%; inhibition of growth at 10 µM [31]: 51%; Ki [32]: 9.4 nM; inhibition of growth at 10 µM [33]: 33%; IC50 [34]: > 12500 nM; inhibition of growth at 10 µM [35]: 66%; inhibition of growth at 10 µM [36]: 57%
N#Cc1c(-c2ccc(F)cc2)nc2c(/N=N/c3ccc(S(N)(=O)=O)cc3)c(N)nn2c1N	28%	10.9 nM	62%	inactive	24%	48%	23%	59%	399 nM	29%	> 12500 nM	20%	58%	33%	25%	2440 nM	25%	38%	24%	71%	inhibition of growth at 10 µM [37]: 59%; inhibition of growth at 10 µM [11]: 36%; inhibition of growth at 10 µM [18]: 20%; inhibition of growth at 10 µM [26]: 28%; inhibition of growth at 10 µM [27]: 37%; inhibition of growth at 10 µM [28]: 21%; inhibition of growth at 10 µM [29]: 28%; inhibition of growth at 10 µM [30]: 53%; inhibition of growth at 10 µM [31]: 31%; Ki [32]: 8.8 nM; IC50 [34]: > 12500 nM; inhibition of growth at 10 µM [35]: 33%; inhibition of growth at 10 µM [36]: 25%
N#Cc1c(-c2ccc(Cl)cc2)nc2c(/N=N/c3ccc(S(N)(=O)=O)cc3)c(N)nn2c1N	30%	14.2 nM	82%	inactive	34%	56%	30%	29%	496 nM	38%	> 12500 nM	25%	29%	28%	25%	2250 nM	25%	36%	27%	56%	inhibition of growth at 10 µM [3]: 26%; inhibition of growth at 10 µM [37]: 51%; inhibition of growth at 10 µM [16]: 23%; inhibition of growth at 10 µM [17]: 21%; inhibition of growth at 10 µM [27]: 52%; inhibition of growth at 10 µM [29]: 25%; inhibition of growth at 10 µM [30]: 75%; inhibition of growth at 10 µM [31]: 31%; Ki [32]: 31.3 nM; inhibition of growth at 10 µM [33]: 35%; IC50 [34]: > 12500 nM; inhibition of growth at 10 µM [36]: 24%
